In ChEMBL document CHEMBL4627406, “Amino Acids Bearing Aromatic or Heteroaromatic Substituents as a New Class of Ligands for the Lysosomal Sialic Acid Transporter Sialin” (J Med Chem, 2020):

Key:
Sialin [1] = molecular target: T1, Sialin (Homo sapiens, UniProt Q9NRA2); assay: Inhibition of human recombinant-Sialin expressed in HEK293 cells assessed as reduction in [3H]Neu5Ac uptake at 30 to 300 uM incubated for 15 mins by liquid scintillation counting method; format: cell-based
T1 sequence (Q9NRA2 whole entry): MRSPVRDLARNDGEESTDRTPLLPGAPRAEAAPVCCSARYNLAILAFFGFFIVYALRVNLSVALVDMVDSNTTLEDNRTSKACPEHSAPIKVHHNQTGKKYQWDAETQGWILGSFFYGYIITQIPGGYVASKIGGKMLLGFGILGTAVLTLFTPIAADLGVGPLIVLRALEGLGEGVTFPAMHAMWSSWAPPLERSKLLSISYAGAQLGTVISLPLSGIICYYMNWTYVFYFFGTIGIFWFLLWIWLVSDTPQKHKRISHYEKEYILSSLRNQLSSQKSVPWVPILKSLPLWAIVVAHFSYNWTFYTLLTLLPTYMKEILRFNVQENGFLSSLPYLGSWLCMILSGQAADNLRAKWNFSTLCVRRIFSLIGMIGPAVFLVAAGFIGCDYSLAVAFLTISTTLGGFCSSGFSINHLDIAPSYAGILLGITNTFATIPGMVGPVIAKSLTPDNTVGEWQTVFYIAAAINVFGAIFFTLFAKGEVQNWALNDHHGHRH
Method in brief: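 HEK293 cells expressing EGFP-human sialin L22G/L23G (sorting mutant at the plasma membrane), assayed 2 days after lipofection. Uptake of [3H]Neu5Ac (12.5 nM) over 15 min at room temperature in MES-Na+ pH 5.0 with inhibitor added together with tracer. Cells washed twice ice-cold, radioactivity counted by liquid scintillation. Dose-response run in triplicate, two to three independent experiments.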

[2] = Lipophilicity, log Pof the compound; format: physicochemical; conditions: octanol/water
Sialin [3] = molecular target: T1, Sialin; assay: Non-competitive inhibition of human recombinant-Sialin expressed in HEK293 cells assessed as reduction in [3H]Neu5Ac uptake incubated for 15 mins by liquid scintillation counting method; format: cell-based

Row | IC50 (Sialin [1]) [µM] | logP [2] | Ki (Sialin [3]) [µM] | Ki (Sialin [1]) [µM] | Compound
1 | 23.3 to 24 | 4.1 | 10.2 | – | CC(C)C[C@H](NC(=O)OCC1c2ccccc2-c2ccccc21)C(=O)O
2 | – | 2.29 | – | 20 | CC(C)C[C@H](NC(=O)N1CCCCCC1)C(=O)N[C@H](Cc1cn(C)c2ccccc12)C(=O)N[C@H](Cc1ccccn1)C(=O)O
3 | 2.4 to 2.9 | 3.91 | 7.8 | – | O=C(N[C@@H](CSCc1cc(=O)oc2cc(O)ccc12)C(=O)O)OCC1c2ccccc2-c2ccccc21
